Data published in ChEMBL document CHEMBL1287789, “4-deoxy-4-fluoro-xyloside derivatives as inhibitors of glycosaminoglycan biosynthesis” (Bioorg Med Chem Lett, 2010).
The source made the active and inactive calls. No cut-off for these calls is given here.

Assays:
[1] = Cytotoxicity against BLMVEC assessed as cell viability at <=300 uM after 24 hrs by celltiter blue assay; parameters: species or system Bos taurus; conditions: cattle
Procedure, shortened: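 Bovine lung microvascular endothelial cells seeded at 2.5 × 10⁴ cells/well in duplicate, Ham's F-12 with 10% FBS. Exposed to DMSO (control) or compound at 0.1, 0.3 and 1.0 mM for 24 h at 37 °C; 3% H₂O₂ as control. CellTiter-Blue added for 2 h, stopped with 3% SDS, fluorescence read at ex 560/em 590 nm.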

Bos taurus [2] = species on record: Bos taurus; experiment: Inhibition of glycosaminoglycan biosynthesis in BLMVEC assessed as [3H]glucosamine incorporation at 300 uM after 24 hrs by liquid scintillation counting; assay type: functional
Procedure, shortened: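 Cells seeded at 2 × 10⁵/well and grown 24 h at 37 °C, then switched to DMEM with 1 mM glucose and 10% dialyzed FBS. Treated 24 h with 300 µM compound (from 30 mM DMSO stock) or DMSO alone, with ³H-glucosamine. Pronase digest overnight at 37 °C; GAGs bound to DEAE-Sepharose, washed at pH 6.0 with 0.1 M NaCl, eluted with 1 M NaCl; eluate radioactivity by scintillation counting.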

Bos taurus [3] = species on record: Bos taurus; experiment: Inhibition of glycosaminoglycan biosynthesis in BLMVEC assessed as [3H]-labeled-GAG chains by anion exchange chromatography; assay type: functional; conditions: dose or concentration not given here
Procedure, shortened: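 ³H-glucosamine-labelled GAG chains from cells given 300 µM compound or DMSO for 24 h were run on DEAE-HPLC. Elution over 80 min with a 0.2–1 M NaCl linear gradient, monitored by an in-line radiometric detector; heparan sulfate and chondroitin sulfate resolved as separate peaks between 20 and 50 min.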

Structure (SMILES) | Activity [1] | inhibition (Bos taurus [2]) | inhibition (Bos taurus [3])
O[C@@H]1[C@@H](O)[C@@H](n2cc(COCc3ccc4ccccc4c3)nn2)OC[C@H]1F | Non-toxic | Active | –
O[C@@H]1[C@@H](O)[C@@H](n2cc(COc3ccc(F)cc3)nn2)OC[C@H]1F | Non-toxic | Active | –
O=[N+]([O-])c1ccc(OCc2cn([C@@H]3OC[C@@H](F)[C@H](O)[C@H]3O)nn2)cc1 | Non-toxic | 80% | 80%
O[C@@H]1[C@@H](O)[C@H](n2cc(COCc3ccc4ccccc4c3)nn2)OC[C@H]1F | Non-toxic | inactive | –
O=[N+]([O-])c1ccc(OCc2cn([C@H]3OC[C@@H](F)[C@H](O)[C@H]3O)nn2)cc1 | Non-toxic | 80% | 80%
O[C@@H]1[C@@H](O)[C@H](n2cc(COc3ccc(F)cc3)nn2)OC[C@H]1F | Non-toxic | Active | –
O[C@@H]1[C@@H](O)[C@@H](n2cc(-c3ccc4ccccc4c3)nn2)OC[C@H]1F | Non-toxic | Active | –
